Laboratory results as given in ChEMBL document CHEMBL1629542, “Epigallocatechin gallate inactivates clinical isolates of herpes simplex virus” (Antimicrob Agents Chemother, 2008).
Active and inactive are the calls of the source. No cut-off for these calls is given here.

Tests used:
Human alphaherpesvirus 1 [1] = assay: Antiviral activity against Human herpesvirus 1 isolate P56 infected in African green monkey vero cells assessed as log reduction in viral titer at 50 uM; assay type: functional
Summary of the method: (§1)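 Laboratory HSV-1 F1 or patient-swab HSV-1 isolates were prepared as clarified Vero supernatants. They were incubated 1 h with a range of EGCG concentrations in RPMI 1640/1% FCS at pH 7.4. Titres were determined on Vero cells by 5-day CPE endpoint (Reed-Muench). IC99 was read graphically as 99% titre drop from untreated; mean ± SD, three experiments.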

Human alphaherpesvirus 2 [2] = assay: Antiviral activity against Human herpesvirus 2 isolate P11 infected in African green monkey CV1 cells; assay type: functional, organism-based; conditions: Human alphaherpesvirus 2, isolate P11, CV-1
Summary of the method: (§2)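 HSV-2 patient-swab isolates were grown as clarified CV-1 supernatants and incubated 1 h with a range of EGCG concentrations (RPMI 1640/1% FCS, pH 7.4). They were titrated on CV-1 cells from 10-fold dilutions by 5-day CPE at 37°C, with Reed-Muench TCID50. IC99 was derived graphically as 99% reduction from zero-drug titre; mean ± SD, three experiments.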

Human alphaherpesvirus 2 [3] = assay: Antiviral activity against Human herpesvirus 2 isolate P27 infected in African green monkey CV1 cells assessed as log reduction in viral titer at 100 uM within 20 mins; assay type: functional, CV-1
Summary of the method: (§3)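 Time course: clarified CV-1 supernatant of HSV-2 (clinical isolates or strain 333) was exposed to 100 μM EGCG for increasing times. It was then titrated by tenfold dilution on CV-1 cells, three wells per dilution, for 5 days at 37°C with CPE read-out. Reed-Muench TCID50 was compared with the untreated titer. Mean of three separate experiments.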

Human alphaherpesvirus 1 [4] = assay: Antiviral activity against Human herpesvirus 1 F1 infected in African green monkey vero cells assessed as reduction in viral titer; assay type: functional, organism-based; conditions: Human alphaherpesvirus 1, F1, Vero; summary of the method: as §1
Human alphaherpesvirus 2 [5] = assay: Antiviral activity against Human herpesvirus 2 isolate P47 infected in African green monkey CV1 cells assessed as log reduction viral titer at 50 uM; assay type: functional, CV-1
Summary of the method: (§4)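 HSV-2 (clinical swab isolates or strain 333) was grown in CV-1 cells and used as clarified supernatant. Virus was exposed to graded EGCG for 1 h in RPMI 1640 with 1% FCS, pH 7.4. Tenfold dilutions were titrated on CV-1 cells, three wells each, 5 days at 37°C, scoring CPE. TCID50 was calculated by Reed-Muench. IC99 was read graphically as 99% titer drop from the zero-concentration titer. Mean of three experiments.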

Human alphaherpesvirus 1 [6] = assay: Antiviral activity against Human herpesvirus 1 isolate P56 infected in African green monkey vero cells assessed as reduction in viral titer at 100 uM; assay type: functional, organism-based; summary of the method: as §1
Human alphaherpesvirus 1 [7] = assay: Antiviral activity against Human herpesvirus 1 isolate P32 infected in African green monkey vero cells assessed as log reduction in viral titer at 100 uM within 10 mins; assay type: functional
Summary of the method: (§5)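 In the time course, HSV-1 clinical isolates (clarified Vero supernatants) were exposed to 100 μM EGCG for varying times up to 60 min. Residual infectivity was then titrated on Vero cells by 5-day CPE endpoint with Reed-Muench calculation. Mean ± SD of three separate experiments.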

Human alphaherpesvirus 2 [8] = assay: Antiviral activity against Human herpesvirus 2 isolate P22 infected in African green monkey CV1 cells assessed as log reduction viral titer at 50 uM; assay type: functional, CV-1; summary of the method: as §4
Human alphaherpesvirus 1 [9] = assay: Antiviral activity against Human herpesvirus 1 isolate P25 infected in African green monkey vero cells assessed as log reduction in viral titer at 100 uM after 40 to 60 mins; assay type: functional; summary of the method: as §5
Human alphaherpesvirus 2 [10] = assay: Antiviral activity against Human herpesvirus 2 isolate P27 infected in African green monkey CV1 cells assessed as log reduction in viral titer at 12.5 uM; assay type: functional, CV-1; summary of the method: as §4
Human alphaherpesvirus 2 [11] = assay: Antiviral activity against Human herpesvirus 2 strain 333 infected in African green monkey CV1 cells assessed as log reduction viral titer at 12.5 ug/ml; assay type: functional, CV-1; summary of the method: as §4
Human alphaherpesvirus 1 [12] = assay: Antiviral activity against Human herpesvirus 1 isolate P25 infected in African green monkey vero cells assessed as reduction in viral titer; assay type: functional, organism-based; conditions: Human alphaherpesvirus 1, isolate P25, Vero; summary of the method: as §1
Human alphaherpesvirus 2 [13] = assay: Antiviral activity against Human herpesvirus 2 isolate P2 infected in African green monkey CV1 cells assessed as log reduction viral titer at 50 uM; assay type: functional, CV-1; summary of the method: as §4
Human alphaherpesvirus 2 [14] = assay: Antiviral activity against Human herpesvirus 2 isolate P11 infected in African green monkey CV1 cells assessed as log reduction in viral titer at 100 uM within 10 mins; assay type: functional, CV-1
Summary of the method: (§6)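 HSV-2 clinical isolates from clarified CV-1 supernatants were held with 100 μM EGCG for timed intervals, from 10 min onward. Surviving virus was titrated on CV-1 cells by 10-fold dilution and 5-day CPE scoring, with TCID50 by Reed-Muench. Values are mean ± SD, three experiments.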

Human alphaherpesvirus 1 [15] = assay: Antiviral activity against Human herpesvirus 1 isolate P32 infected in African green monkey vero cells assessed as reduction in viral titer; assay type: functional, organism-based; conditions: Human alphaherpesvirus 1, isolate P32, Vero; summary of the method: as §1
Human alphaherpesvirus 1 [16] = assay: Antiviral activity against Human herpesvirus 1 isolate P15 infected in African green monkey vero cells assessed as reduction in viral titer at 100 uM; assay type: functional, organism-based; summary of the method: as §1
Human alphaherpesvirus 2 [17] = assay: Antiviral activity against Human herpesvirus 2 strain 333 strain 333 infected in African green monkey CV-1 cells; assay type: functional, cell-based; conditions: Human alphaherpesvirus 2, strain 333, CV-1; summary of the method: as §4
Human alphaherpesvirus 2 [18] = assay: Antiviral activity against Human herpesvirus 2 isolate P12 infected in African green monkey CV1 cells assessed as log reduction viral titer at 50 uM; assay type: functional, CV-1; summary of the method: as §2
Human alphaherpesvirus 2 [19] = assay: Antiviral activity against Human herpesvirus 2 isolate P27 infected in African green monkey CV1 cells assessed as log reduction viral titer at 50 uM; assay type: functional, CV-1; summary of the method: as §4
Human alphaherpesvirus 2 [20] = assay: Antiviral activity against Human herpesvirus 2 isolate P12 infected in African green monkey CV1 cells; assay type: functional, organism-based; conditions: Human alphaherpesvirus 2, isolate P12, CV-1; summary of the method: as §2
Human alphaherpesvirus 2 [21] = assay: Antiviral activity against Human herpesvirus 2 isolate P27 infected in African green monkey CV1 cells; assay type: functional, organism-based; conditions: Human alphaherpesvirus 2, isolate P27, CV-1; summary of the method: as §4
Human alphaherpesvirus 2 [22] = assay: Antiviral activity against Human herpesvirus 2 isolate P2 infected in African green monkey CV1 cells assessed as log reduction in viral titer at 100 uM within 10 mins; assay type: functional, CV-1; summary of the method: as §6
Human alphaherpesvirus 1 [23] = assay: Antiviral activity against Human herpesvirus 1 isolate P25 infected in African green monkey vero cells assessed as log reduction in viral titer at 100 uM after 30 mins; assay type: functional; summary of the method: as §5
Human alphaherpesvirus 1 [24] = assay: Antiviral activity against Human herpesvirus 1 isolate P42 infected in African green monkey vero cells assessed as log reduction in viral titer at 100 uM after 40 to 60 mins; assay type: functional; summary of the method: as §5
Human alphaherpesvirus 2 [25] = assay: Antiviral activity against Human herpesvirus 2 isolate P22 infected in African green monkey CV1 cells assessed as log reduction in viral titer at 100 uM within 20 mins; assay type: functional, CV-1; summary of the method: as §3
Human alphaherpesvirus 1 [26] = assay: Antiviral activity against Human herpesvirus 1 F1 infected in African green monkey vero cells assessed as log reduction in viral titer at 100 uM; assay type: functional
Summary of the method: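 HSV-1 F1 was grown in Vero cells and the clarified supernatant was incubated with 100 μM EGCG for 60 min at 37°C in RPMI 1640/1% FCS, pH 7.4. Titre was then measured on Vero cells from 10-fold dilutions, three wells per dilution, over 5 days at 37°C by CPE. TCID50 was calculated by Reed-Muench; three separate experiments.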

Human alphaherpesvirus 2 [27] = assay: Antiviral activity against Human herpesvirus 2 isolate P2 infected in African green monkey CV1 cells assessed as log reduction in viral titer at 100 uM within 20 mins; assay type: functional, CV-1; summary of the method: as §3
Human alphaherpesvirus 1 [28] = assay: Antiviral activity against Human herpesvirus 1 isolate P38 infected in African green monkey vero cells assessed as log reduction in viral titer at 100 uM after 40 to 60 mins; assay type: functional; summary of the method: as §5

O=C(O[C@@H]1Cc2c(O)cc(O)cc2O[C@@H]1c1cc(O)c(O)c(O)c1)c1cc(O)c(O)c(O)c1 [EPIGALOCATECHIN GALLATE]
FC (Human alphaherpesvirus 1 [1]): 2 | IC99 (Human alphaherpesvirus 2 [2]): 12.5 µM | FC (Human alphaherpesvirus 2 [3]): 3 | IC99 (Human alphaherpesvirus 1 [4]): 72.3 µM | FC (Human alphaherpesvirus 2 [5]): >4 | Activity (Human alphaherpesvirus 1 [6]): Active | FC (Human alphaherpesvirus 1 [7]): 2 | FC (Human alphaherpesvirus 2 [8]): >4 | FC (Human alphaherpesvirus 1 [9]): 3 | FC (Human alphaherpesvirus 2 [10]): >=2 | FC (Human alphaherpesvirus 2 [11]): 0.56 | IC99 (Human alphaherpesvirus 1 [12]): 45.4 µM | FC (Human alphaherpesvirus 2 [13]): >4 | FC (Human alphaherpesvirus 2 [14]): 2 | IC99 (Human alphaherpesvirus 1 [15]): 16 µM | Activity (Human alphaherpesvirus 1 [16]): Active | IC99 (Human alphaherpesvirus 2 [17]): 25 µM | FC (Human alphaherpesvirus 2 [18]): >4 | FC (Human alphaherpesvirus 2 [19]): >4 | IC99 (Human alphaherpesvirus 2 [20]): 12.5 µM | IC99 (Human alphaherpesvirus 2 [21]): 12.1 µM | FC (Human alphaherpesvirus 2 [22]): 2 | FC (Human alphaherpesvirus 1 [23]): 2 | FC (Human alphaherpesvirus 1 [24]): 3 | FC (Human alphaherpesvirus 2 [25]): 3 | FC (Human alphaherpesvirus 1 [26]): >=3 | FC (Human alphaherpesvirus 2 [27]): 3 | FC (Human alphaherpesvirus 1 [28]): 3
